Results taken from ChEMBL document CHEMBL5055631, “Antitumor properties of novel sesquiterpene lactone analogs as NFκB inhibitors that bind to the IKKβ ubiquitin-like domain (ULD)” (Eur J Med Chem, 2021).

Columns and labels:
Format in all cases: functional
CCRF-CEM = test: Anticancer activity against human CCRF-CEM cells assessed as cell growth inhibition incubated for 48 hrs by sulforhodamine B assay
RPMI-8226 = test: Anticancer activity against human RPMI-8226 cells assessed as cell growth inhibition incubated for 48 hrs by SRB method
SR = test: Anticancer activity against human SR cells assessed as cell growth inhibition incubated for 48 hrs by SRB method
In short: (§1)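 NCI-60 panel (DTP). Cells in RPMI 1640 with 5% FBS, 2 mM L-glutamine, seeded at 5,000–40,000 per well by doubling time and preincubated 24 h at 37 °C, 5% CO2. Time-zero plates TCA-fixed. DMSO stocks diluted in medium with gentamicin, tested at 100 μM, 10 μM, 1 μM, 0.1 μM and 10 nM for 48 h. Cells fixed with cold TCA, stained with SRB, absorbance read at 515 nm.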

A549 = test: Anticancer activity against human A549 cells assessed as cell growth inhibition incubated for 48 hrs by SRB method; in short: as §1
EKVX = test: Anticancer activity against human EKVX cells assessed as cell growth inhibition incubated for 48 hrs by SRB method; in short: as §1
HOP-62 = test: Anticancer activity against human HOP-62 cells assessed as cell growth inhibition incubated for 48 hrs by SRB method; in short: as §1
MOLT-4 = test: Anticancer activity against human MOLT-4 assessed as cell growth inhibition incubated for 48 hrs by SRB method
HOP-92 = test: Anticancer activity against human HOP-92 cells assessed as cell growth inhibition incubated for 48 hrs by SRB method
K562 = test: Anticancer activity against human K562 cells assessed as cell growth inhibition incubated for 48 hrs by SRB method
HL-60(TB) = test: Anticancer activity against human HL-60(TB) cells assessed as cell growth inhibition incubated for 48 hrs by SRB method
NCI-H226 = test: Anticancer activity against human NCI-H226 cells assessed as cell growth inhibition incubated for 48 hrs by SRB method; in short: as §1
NCI-H23 = test: Anticancer activity against human NCI-H23 cells assessed as cell growth inhibition incubated for 48 hrs by SRB method; in short: as §1
NCI-H460 = test: Anticancer activity against human NCI-H460 cells assessed as cell growth inhibition incubated for 48 hrs by SRB method; in short: as §1
NCI-H522 = test: Anticancer activity against human NCI-H522 cells assessed as cell growth inhibition incubated for 48 hrs by SRB method
COLO 205 = test: Anticancer activity against human COLO 205 cells assessed as cell growth inhibition incubated for 48 hrs by SRB method
HCC 2998 = test: Anticancer activity against human HCC 2998 cells assessed as cell growth inhibition incubated for 48 hrs by SRB method; in short: as §1
HCT-116 = test: Anticancer activity against human HCT-116 cells assessed as cell growth inhibition incubated for 48 hrs by SRB method; in short: as §1
HCT-15 = test: Anticancer activity against human HCT-15 cells assessed as cell growth inhibition incubated for 48 hrs by SRB method; in short: as §1
HT-29 = test: Anticancer activity against human HT29 cells assessed as cell growth inhibition incubated for 48 hrs by SRB method; in short: as §1
KM12 = test: Anticancer activity against human KM12 cells assessed as cell growth inhibition incubated for 48 hrs by SRB method; in short: as §1
SW-620 = test: Anticancer activity against human SW-620 cells assessed as cell growth inhibition incubated for 48 hrs by SRB method
SF-268 = test: Anticancer activity against human SF-268 cells assessed as cell growth inhibition incubated for 48 hrs by SRB method; in short: as §1
SF-295 = test: Anticancer activity against human SF-295 cells assessed as cell growth inhibition incubated for 48 hrs by SRB method; in short: as §1
SF-539 = test: Anticancer activity against human SF-539 cells assessed as cell growth inhibition incubated for 48 hrs by SRB method
SNB-19 = test: Anticancer activity against human SNB-19 cells assessed as cell growth inhibition incubated for 48 hrs by SRB method; in short: as §1
SNB-75 = test: Anticancer activity against human SNB-75 cells assessed as cell growth inhibition incubated for 48 hrs by SRB method
U-251 = test: Anticancer activity against human U-251 cells assessed as cell growth inhibition incubated for 48 hrs by SRB method
In short: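 NCI-60 panel, SRB assay. Cells grown in RPMI 1640 with 5% FBS and 2 mM L-glutamine, seeded at 5,000–40,000 cells/well depending on doubling time, and preincubated 24 h at 37 °C with 5% CO2. Time-zero plates were TCA-fixed. Compounds came from DMSO stocks and were tested at 100 μM, 10 μM, 1 μM, 0.1 μM and 10 nM for 48 h. Cells were fixed with cold TCA and stained with 0.4% SRB, and the dye was solubilized in 10 mM Tris base with A515 read.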

LOX IMVI = test: Anticancer activity against human LOX IMVI cells assessed as cell growth inhibition incubated for 48 hrs by SRB method
Malme-3M = test: Anticancer activity against human MALME-3M cells assessed as cell growth inhibition incubated for 48 hrs by SRB method
M14 = test: Anticancer activity against human M14 cells assessed as cell growth inhibition incubated for 48 hrs by SRB method; in short: as §1
MDA-MB-435 = test: Anticancer activity against human MDA-MB-435 cells assessed as cell growth inhibition incubated for 48 hrs by SRB method; in short: as §1
OVCAR-5 = test: Anticancer activity against human OVCAR-5 cells assessed as cell growth inhibition incubated for 48 hrs by SRB method
OVCAR-8 = test: Anticancer activity against human OVCAR-8 cells assessed as cell growth inhibition incubated for 48 hrs by SRB method; in short: as §1
786-0 = test: Anticancer activity against human 786-0 cells assessed as cell growth inhibition incubated for 48 hrs by SRB method; in short: as §1
RXF 393 = test: Anticancer activity against human RXF 393 cells assessed as cell growth inhibition incubated for 48 hrs by SRB method; in short: as §1
PC-3 = test: Anticancer activity against human PC-3 cells assessed as cell growth inhibition incubated for 48 hrs by SRB method; in short: as §1
[1] = Anticancer activity against human HS 578T cells assessed as cell growth inhibition incubated for 48 hrs by SRB method
MDA-MB-468 = test: Anticancer activity against human MDA-MB-468 cells assessed as cell growth inhibition incubated for 48 hrs by SRB method; in short: as §1

C=C1C(=O)O[C@H]2[C@H]1CC/C(COC(=O)NCCc1ccc(Br)cc1)=C\CC[C@@]1(C)O[C@@H]21
GI50 (CCRF-CEM): 0.27 µM
GI50 (RPMI-8226): 0.62 µM
GI50 (SR): 0.43 µM
GI50 (A549): 2.59 µM
GI50 (EKVX): 1.54 µM
GI50 (HOP-62): 1.99 µM
GI50 (MOLT-4): 1.69 µM
GI50 (HOP-92): 1.28 µM
GI50 (K562): 0.53 µM
GI50 (HL-60(TB)): 1.06 µM
GI50 (NCI-H226): 1.72 µM
GI50 (NCI-H23): 1.72 µM
GI50 (NCI-H460): 2.06 µM
GI50 (NCI-H522): 1.16 µM
GI50 (COLO 205): 1.82 µM
GI50 (HCC 2998): 1.71 µM
GI50 (HCT-116): 0.47 µM
GI50 (HCT-15): 1.01 µM
GI50 (HT-29): 1.32 µM
GI50 (KM12): 1.95 µM
GI50 (SW-620): 0.71 µM
GI50 (SF-268): 1.56 µM
GI50 (SF-295): 3.81 µM
GI50 (SF-539): 1.46 µM
GI50 (SNB-19): 1.39 µM
GI50 (SNB-75): 1.2 µM
GI50 (U-251): 1.4 µM
GI50 (LOX IMVI): 1.18 µM
GI50 (Malme-3M): 2.09 µM
GI50 (M14): 1.26 µM
GI50 (MDA-MB-435): 1.58 µM
GI50 (OVCAR-5): 0.98 µM
GI50 (OVCAR-8): 1.56 µM
GI50 (786-0): 1.49 µM
GI50 (RXF 393): 1.32 µM
GI50 (PC-3): 1.73 µM
GI50 [1]: 0.41 µM
GI50 (MDA-MB-468): 0.84 µM
